For six compounds, IC50, Relative potency and maximal displacement of specific binding results are on record in ChEMBL document CHEMBL1127829, “Nonpeptide peptidomimetic antagonists of the neuropeptide Y receptor: benextramine analogs with selectivity for the peripheral Y2 receptor” (J Med Chem, 1994).

Experiment [1] is described as follows: Concentration producing half maximal displacement of [3H]NPY specific binding from benextramine sensitive NPY binding sites in rat brain membranes. Type of experiment: cell membranes. In outline:
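Membranes from male Sprague–Dawley rat brain (250–300 g), 1.2–1.6 mg protein/mL, were incubated with 1.0 nM [3H]NPY and 10–12 concentrations (10⁻³–10⁻⁷ M) of compound. Incubation was in duplicate in Krebs–Ringer bicarbonate with 50 mM phosphate, 0.1% BSA and 0.05% bacitracin (pH 7.4), at 25 °C for 90 min. Nonspecific binding was set with 1 μM NPY. Bound ligand was collected on PEI-treated GF/A filters and counted by scintillation. Runs were done at least in triplicate, and averaged data were fit to a two-site competitive isotherm.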
A general note: Loss of bound radioactivity is the signal in a displacement assay; it reports binding, not function.

For another experiment, the species on record is Rattus norvegicus. In words: Relative potency in displacing 1 nM [3H]NPY from benextramine-sensitive rat brain NPYsites.
Experiment [2] is described as follows: Percentage of maximum displacement of 1.0 nM [3H]NPY from rat brain membranes homogenates using 1.0 uM NPY to determine specific binding. Type of experiment: cell membranes. Particulars: Membrane. In short, it runs like this: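 Rat brain membranes (1.2–1.6 mg protein/mL) were incubated with 1.0 nM [3H]NPY and 10⁻³–10⁻⁷ M compound in duplicate. Buffer was pH 7.4 Krebs–Ringer bicarbonate/phosphate with BSA and bacitracin, at 25 °C for 90 min. Nonspecific binding was defined with 1.0 μM NPY, and results were filtered and counted by scintillation. The value is the maximal percentage of specific [3H]NPY binding displaced, from at least triplicate experiments.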

Molecules are shown by their SMILES.

Consider `N=C(N)N(CCCCCCNCC12C[C@H]3C[C@@H](C1)C[C@@H](C2)C3)CCSSCCN(CCCCCCNCC12C[C@H]3C[C@@H](C1)C[C@@H](C2)C3)C(=N)N`, for which, in experiment [1], the IC50 (as a rule, the concentration needed to halve the response being measured) is 15 µM. The compound also registered a Relative potency in the experiment filed under Rattus norvegicus of 3.8. The compound further yielded a maximal displacement of specific binding in experiment [2] of 68%.
The like results for `c1ccc2cc(CNCCCCCCNCCSSCCNCCCCCCNCc3ccc4ccccc4c3)ccc2c1` were, in that order, 31.3 µM, 1.8 and 68%.
Consider `c1ccc2cc(CNCCCCCCNCCCCCCNCCCCCCNCc3ccc4ccccc4c3)ccc2c1`, for which the IC50 in experiment [1] amounted to 48.3 µM. In the experiment listed under Rattus norvegicus, the Relative potency is 1. This compound also registered a maximal displacement of specific binding in experiment [2] of 75%.
The compound `N=C(N)N(CCCCCCNCc1ccc2ccccc2c1)CCSSCCN(CCCCCCNCc1ccc2ccccc2c1)C(=N)N` displayed an IC50 in experiment [1] of 14.8 µM. Besides, the Relative potency in the experiment filed under Rattus norvegicus is reported as 3.9. For the same compound, the maximal displacement of specific binding in experiment [2] was found to be 76%.
With `COc1ccccc1CNCCCCCCNCCSSCCNCCCCCCNCc1ccccc1OC` [BENEXTRAMINE], in experiment [1], the IC50 worked out at 57.6 µM. The compound also showed a Relative potency in the experiment filed under Rattus norvegicus of 1. This compound came in with a maximal displacement of specific binding in experiment [2] of 65%.
The corresponding values for `N=C(N)N(CCCCCCNCc1ccc2ccccc2c1)CCCCCCN(CCCCCCNCc1ccc2ccccc2c1)C(=N)N` are 18.4 µM, 2.6 and 72%.
